Tested on: 4T1 mammary tumors
Type: in vivo, mouse (BALB/c)
Details: Alexa546-pHLIP i.v., time points 2, 4, 24, 48 h
How it was run: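 Female BALB/c mice, s.c. 4T1 cells (8 × 10^5 cells/0.1 mL) in right flank; used at ~6 mm tumor diameter. Single tail-vein dose of 5 nmol (100 μL of 50 μM) Alexa546-labeled peptide in PBS. Necropsy at 2, 4, 24, 48 h; excised tumor, muscle, kidney, liver imaged immediately; mean fluorescence intensity quantified. Six mice per construct.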

Sequence | Time postinjection of maximal renal fluorescence signal (kidney) [h] | Time postinjection of maximum fluorescence signal in tumor (4T1 tumor) [h]
ACDDQNPWRAYLDLLFPTDTLLLDLLW [Var3] | 24 | –
ACEEQNPWARYLEWLFPTETLLLEL [Var7] | – | 4
